11 compounds from ChEMBL document CHEMBL2086393, “Haloenol pyranones and morpholinones as antineoplastic agents of prostate cancer” (Bioorg Med Chem Lett, 2012) can be followed below.

One may read the IC50 as the concentration that inhibits the measured activity by half. A high value points to lower potency.

The source made the active and inactive calls. The calls are words filed in the database; no cut-off is given here.

Assay [1] relates to PC-3. As to the kind of experiment: Antineoplastic activity against human PC3 cells after 24 hrs by MTT assay. Particulars: PC-3, 24 h. The class given is functional, cell-based. In outline:
(§1)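 LNCaP and PC-3 human prostate cancer cells were exposed to compound for 24, 48 or 72 h, and growth was read as the change in MTT staining. IC50 was calculated from 3–5 experiments, each run in duplicate on separate cell passages.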
For orientation: Tetrazolium dyes change colour on reduction, which living cells bring about.

Assay [2] deals with LNCaP. Kind of assay: Antineoplastic activity against human LNCAP cells after 24 hrs by MTT assay. The class given is functional, cell-based. In outline: as §1
Assay [3] deals with PC-3. Kind of assay: Antineoplastic activity against human PC3 cells after 48 hrs by MTT assay. The class given is functional, cell-based. Particulars: PC-3, 48 h. The essentials: as §1
The test system of assay [4] is PC-3. Kind of assay: Antineoplastic activity against human PC3 cells after 72 hrs by MTT assay. To be noted: PC-3, 72 h. The class given is functional, cell-based. In outline:
as §1

Assay [5] relates to LNCaP. As to the kind of experiment: Antineoplastic activity against human LNCAP cells after 48 hrs by MTT assay. The class given is functional, cell-based. In outline: as §1
Assay [6] deals with LNCaP. Kind of assay: Antineoplastic activity against human LNCAP cells after 72 hrs by MTT assay. The class given is functional, cell-based. In outline:
as §1

For assay [7], the species on record is Rattus norvegicus. Kind of assay: Inhibition of iPLA2beta in rat kidney cytosol using arachidonoyl thio-phosphatidylcholine as substrate up to 100 uM after 0.5 hrs by spectrophotometry. The class given is tissue-based. In outline: (§2)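 Cytosolic fractions were preincubated with compound at 0–100 μM for 0.5 h. Arachidonoyl thiophosphatidylcholine, a hydrolysable thioester probe of PLA2 activity, was then added to follow enzyme activity.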

In assay [8] the test system is LNCaP. As to the kind of experiment: Cytotoxicity against human LNCAP cells assessed as change in cell differentiation at 5 uM after 72 hrs by phase-contrast microscopic analysis. The class given is functional, cell-based. The essentials: (§3)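 LNCaP cells were treated at 5 μM for 72 h. Cells were inspected by eye under phase-contrast microscopy for changes in shape and differentiation, death, and signs of apoptosis or necrosis, compared with a DMSO vehicle control.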

For assay [9], the system named is LNCaP. As to the kind of experiment: Cell cycle arrest in human LNCAP cells assessed as increase in G1 phase cells at 10 uM after 24 hrs by PI-based flow cytometric analysis relative to control. The class given is functional. The essentials:
(§4)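 LNCaP cells were treated for 24 h at 5 or 10 μM. Cells were stained with propidium iodide and analysed by flow cytometry for the percentages in G1, S and G2/M phases, compared with control.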
(In general: A flow cytometer gives signals particle by particle.)

The species entered for assay [10] is Rattus norvegicus. Kind of assay: Inhibition of iPLA2beta in rat kidney cytosol using arachidonoyl thio-phosphatidylcholine as substrate after 0.5 hrs by spectrophotometry. The class given is tissue-based. The essentials: as §2
The test system of assay [11] is LNCaP. As to the kind of experiment: Cell cycle arrest in human LNCAP cells assessed as decrease in S phase cells at 5 uM after 24 hrs by PI-based flow cytometric analysis relative to control. The class given is functional. In outline:
as §4

For assay [12], the system named is LNCaP. As to the kind of experiment: Antineoplastic activity against human LNCAP cells at 5 to 13 uM by MTT assay. The class given is functional, cell-based. Particulars: TDE = time-dependent effect. The essentials:
as §1

Assay [13] has as its system LNCaP. As to the kind of experiment: Cell cycle arrest in human LNCAP cells assessed as decrease in G2/M phase cells at 5 uM after 24 hrs by PI-based flow cytometric analysis relative to control. The class given is functional. In outline:
as §4

The subject of assay [14] is LNCaP. As to the kind of experiment: Cytotoxicity against human LNCAP cells assessed as change in cell shape at 5 uM after 72 hrs by phase-contrast microscopic analysis. The class given is functional, cell-based. The essentials:
as §3

The test system of assay [15] is PC-3. Kind of assay: Antineoplastic activity against human PC3 cells at 14 to 34 uM by MTT assay. The class given is functional, cell-based. To be noted: TDE = time-dependent effect. The essentials:
as §1

In assay [16] the test system is LNCaP. Kind of assay: Cell cycle arrest in human LNCAP cells assessed as increase in G1 phase cells at 5 uM after 24 hrs by PI-based flow cytometric analysis relative to control. The class given is functional. The essentials: as §4
Assay [17] relates to LNCaP. As to the kind of experiment: Cytotoxicity against human LNCAP cells assessed as cell death at 5 uM after 72 hrs by phase-contrast microscopic analysis. The class given is functional, cell-based. In outline: as §3
Assay [18] deals with LNCaP. As to the kind of experiment: Cell cycle arrest in human LNCAP cells assessed as decrease in S phase cells at 10 uM after 24 hrs by PI-based flow cytometric analysis relative to control. The class given is functional. The essentials: as §4
Assay [19] deals with LNCaP. As to the kind of experiment: Induction of apoptosis in human LNCAP cells at 5 uM after 72 hrs by phase-contrast microscopic analysis. The class given is functional, cell-based. In outline: as §3
In assay [20] the test system is LNCaP. Kind of assay: Induction of necrosis in human LNCAP cells at 5 uM after 72 hrs by phase-contrast microscopic analysis. The class given is functional, cell-based. The essentials:
as §3

Take `C#CCN1CC(=O)O/C(=C/Br)C1`: the IC50 amounted to 13 µM in the assay on PC-3 [1]; 25 µM in the assay with LNCaP [2]; 10 µM in the assay on PC-3 [3]; 7 µM in the assay on PC-3 [4]; 29 µM in the assay with LNCaP [5]; 28 µM with LNCaP [6].
For the compound `O=C1O/C(=C/Br)CC[C@H]1c1cccc2ccccc12`, the inhibition entry in the assay listed under Rattus norvegicus [7] was “Active”.
In the case of `O=C1O/C(=C/Br)CCC1c1cccc2ccccc12` (racemic) [BROMOENOL LACTONE], the result in the assay with LNCaP [8], in the assay on LNCaP [14] and in the assay with LNCaP [17] was inactive. Besides, the outcome in the assay with LNCaP [9], with LNCaP [11], in the assay with LNCaP [13], in the assay with LNCaP [16] and in the assay with LNCaP [18] was Active. For the same compound, the inhibition entry in the assay listed under Rattus norvegicus [10] was “Dose-dependent effect”. Besides, the IC50 with PC-3 [1] was 34 µM; in the assay with LNCaP [2] it was 13 µM; in the assay with PC-3 [3], 26 µM; in the assay with PC-3 [4], 14 µM; with LNCaP [5] it was 5 µM; in the assay with LNCaP [6], 9 µM. Moreover, the Activity entry with LNCaP [12] and with PC-3 [15] was “tde” each time.
Consider `C#CCN1C/C(=C\I)OC(=O)[C@@H]1c1ccccc1`, for which the IC50 with PC-3 [1] amounted to 21 µM; in the assay on LNCaP [2], 26 µM; in the assay on PC-3 [3] it was 21 µM; in the assay with PC-3 [4], 25 µM; in the assay on LNCaP [5], 23 µM; in the assay on LNCaP [6], 20 µM.
As for `C#CCN1C/C(=C\Br)OC(=O)[C@@H]1c1ccccc1`, the outcome in the assay on LNCaP [9], in the assay with LNCaP [11], with LNCaP [13], in the assay with LNCaP [16] and in the assay on LNCaP [18] was Active. In addition, the inhibition result in the assay filed under Rattus norvegicus [7] was “Active”. Moreover, the half-maximal inhibitory concentration (IC50) with PC-3 [1] is 15 µM; in the assay with LNCaP [2], 8 µM; with PC-3 [3] it was 13 µM; with PC-3 [4], 5 µM; in the assay with LNCaP [5], 3 µM; in the assay on LNCaP [6], 3 µM.
Regarding `O=C1O/C(=C/Br)CCC1c1ccccc1` (racemic), the result in the assay with LNCaP [8], in the assay on LNCaP [14] and with LNCaP [17] was inactive. Also, the outcome with LNCaP [9], in the assay with LNCaP [11], in the assay on LNCaP [13], in the assay with LNCaP [16] and in the assay with LNCaP [18] was Active. In the assay filed under Rattus norvegicus [10], the inhibition entry was “Dose-dependent effect”. Besides, the IC50 was found to be 27 µM with PC-3 [1]; 31 µM in the assay with LNCaP [2]; 10 µM in the assay on PC-3 [3]; 6 µM with PC-3 [4]; 5 µM with LNCaP [5]; 4 µM in the assay on LNCaP [6].
Turning to `O=C1CCC/C(=C\I)O1`, the IC50 with PC-3 [1] worked out at 32 µM; in the assay on LNCaP [2], 9 µM; in the assay on PC-3 [3] it was 15 µM; with PC-3 [4], 16 µM; in the assay with LNCaP [5], 5 µM; with LNCaP [6], 7 µM.
On to `O=C1CCC/C(=C\Br)O1`, for which the IC50 with PC-3 [1] is 19 µM; in the assay with LNCaP [2] it was 10 µM; with PC-3 [3], 23 µM; in the assay with PC-3 [4], 14 µM; in the assay with LNCaP [5] it was 5 µM; in the assay with LNCaP [6] it was 5 µM.
With `C#CCN1C/C(=C\Br)OC(=O)[C@@H]1Cc1ccccc1`, the IC50 is 33 µM in the assay on PC-3 [1]; 41 µM in the assay on LNCaP [2]; 57 µM in the assay on PC-3 [3]; 39 µM in the assay on PC-3 [4]; 26 µM with LNCaP [5]; 32 µM in the assay on LNCaP [6].
For `O=C1O/C(=C/Br)CN(Cc2ccccc2)[C@H]1c1ccccc1`, the IC50 was 4 µM in the assay with PC-3 [1]; 3 µM with LNCaP [2]; 1 µM in the assay on PC-3 [3]; 4 µM with PC-3 [4]; 4 µM with LNCaP [5]; 3 µM in the assay on LNCaP [6].
Regarding `C#CCN1C/C(=C\Br)OC(=O)[C@H]1c1ccccc1`, the result in the assay with LNCaP [9], in the assay with LNCaP [11], with LNCaP [13], in the assay on LNCaP [19], in the assay on LNCaP [16] and with LNCaP [20] was Active. The outcome in the assay with LNCaP [18] was Active. The inhibition result in the assay listed under Rattus norvegicus [7] is “inactive”. The IC50 was 8 µM with PC-3 [1]; 6 µM with LNCaP [2]; 6 µM in the assay on PC-3 [3]; 3 µM in the assay with PC-3 [4]; 6 µM with LNCaP [5]; 3 µM in the assay with LNCaP [6].
